Screening data (PubChem BioAssay)
EBV gp42 block = Epstein-Barr virus gp42 inhibitors, primary screen, biochemical, uHTS, fluorescence polarization; Glycoprotein 42 (Epstein-Barr virus (strain AG876)), Q1HVG2; Fluorescence polarization binding assay, mP read-out; inhibition, % (tested at 21.74 µM); 220,000 tested, 0.42% active; AID 1085, 2008; in the data active means inhibition above about 50%
WT yeast gro inh = growth inhibition of WT strain, primary screen, mitochondrial fusion inhibitor project, WT and mutant strains, chemical genetic; mitochondrial fusion phenotypic screen; inhibition, % at 10 µM; 190,000 tested, 2.1% active; in the data active means inhibition above about 58%; tested in S. cerevisiae
14-3-3 Bad inh = inhibitors of 14-3-3 zeta/Bad binding, primary screen, biochemical, TR-FRET, bovine 14-3-3 zeta. 14-3-3 protein zeta/delta (Bos taurus), P63103. TR-FRET 14-3-3zeta/Dy647-pBad peptide displacement, 1 h. inhibition, % at 21.7 µM. 220,000 tested, 0.71% active. AID 781, 2007;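 active means inhibition above about 70%, limit read from the data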
eIF4E-4G inh = eIF4E–eIF4G protein interaction inhibitors, primary screen, biochemical, uHTS, TR-FRET, eIF4GI fragment; Eukaryotic translation initiation factor 4E (Mus musculus) + Eukaryotic translation …; TR-FRET eIF4E-eIF4GI(517-606) binding, 2 h; inhibition, % at 21.7 µM; 220,000 tested, 0.37% active; AID 782, 2007
NCF1 inh = p47phox/p22phox peptide binding inhibitors, primary screen, biochemical, uHTS, NADPH oxidase regulatory subunit; Neutrophil cytosol factor 1 (Homo sapiens), P14598; fluorescence polarization, 2 h; inhibition, % at 24.7 µM; 220,000 tested, 0.53% active; AID 1274, 2008
RBBP9 inh = human RBBP9 inhibitors, primary screen, biochemical, fluorescence polarization, FP-Rh probe, HTS; Serine hydrolase RBBP9 (Homo sapiens), O75884; recombinant RBBP9; inhibition, % at 7.94 µM; 220,000 tested, 0.2% active; AID 1515, 2009;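 active means inhibition above the campaign mean of all tested compounds plus 3 SD, cut at about 14% in these data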
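Test system: recombinant human RBBP9; Timing: 30 min then 45 min, 25 °C; Detection: fluorescence polarization; Control set: RBBP9 with DMSO as uninhibited control, no-protein wells as full inhibition; Compound dosing: one concentration, 7.94 µM nominal, 0.794% DMSO; Probe or stimulus: FP-Rh activity-based probe, 375 nM before mixing.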
Numbers stand for hits; [ ] = dose if it differs, or a comment. Only some compounds are listed: those with a hit (about 3.7% of all), similar ones and a draw of the others.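 How the source made its calls, unless noted: active means inhibition above about 30% (limit read from the data); inactive means the rest.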

Screening Cc1ccccc1CS(=O)(=O)c1nnc([C@H](CC(C)C)NC(=O)OC(C)(C)C)o1 returned EBV gp42 block inactive, WT yeast gro inh 75, 14-3-3 Bad inh inactive, eIF4E-4G inh inactive, NCF1 inh inactive and RBBP9 inh inactive.
For COc1ccc(C(C(=O)Nc2ccc(F)cc2)N(C(=O)Cn2nnc3ccccc32)C2CC2)cc1 (stereo not drawn) the results were EBV gp42 block inactive, WT yeast gro inh 68, 14-3-3 Bad inh inactive, eIF4E-4G inh inactive, NCF1 inh inactive and RBBP9 inh inactive.
For CCCCOC(=O)c1ccc(NC(=O)c2nn(C)cc2Br)cc1 the results were EBV gp42 block inactive, WT yeast gro inh 60, 14-3-3 Bad inh inactive, eIF4E-4G inh inactive, NCF1 inh inactive and RBBP9 inh inactive.
`Cn1c(=O)c2c(nc(N/N=C/c3ccc(OC(=O)c4ccco4)cc3)n2Cc2ccccc2)n(C)c1=O` gave EBV gp42 block inactive, WT yeast gro inh inactive, 14-3-3 Bad inh inactive, eIF4E-4G inh inactive, NCF1 inh inactive and RBBP9 inh inactive.
`O=C1CCC/C(=N\NC(=O)COc2ccc(Cl)cc2)C1` gave EBV gp42 block inactive, WT yeast gro inh inactive, 14-3-3 Bad inh inactive, eIF4E-4G inh inactive, NCF1 inh inactive and RBBP9 inh inactive.
`CCOc1ccc(NC(=O)CN(C)CC(=O)Nc2ccc(Br)cc2F)cc1OCC` gave EBV gp42 block inactive, WT yeast gro inh inactive, 14-3-3 Bad inh inactive, eIF4E-4G inh inactive, NCF1 inh inactive and RBBP9 inh inactive.
CN1CCN(S(=O)(=O)c2ccc(N3CCN(S(=O)(=O)/C=C/c4ccccc4)CC3)nc2)CC1 was read as EBV gp42 block inactive, WT yeast gro inh inactive, 14-3-3 Bad inh 72, eIF4E-4G inh inactive, NCF1 inh 40 and RBBP9 inh inactive.
For COc1cc(/C=C2\SC(=O)N(Cc3ccc(Cl)cc3)C2=O)cc([N+](=O)[O-])c1O the results were EBV gp42 block 90.0, WT yeast gro inh inactive, 14-3-3 Bad inh 96.4, eIF4E-4G inh 60.7, NCF1 inh inactive and RBBP9 inh inactive.
`CCOc1ccc(OCC)c(S(=O)(=O)NCc2ccc3c(c2)OCO3)c1` gave EBV gp42 block inactive, WT yeast gro inh inactive, 14-3-3 Bad inh inactive, eIF4E-4G inh inactive and NCF1 inh 65.7.
Screening O=C(N/C=C/n1cnc2cc(C(F)(F)F)ccc21)c1ccccc1F returned EBV gp42 block inactive, WT yeast gro inh inactive, 14-3-3 Bad inh inactive, eIF4E-4G inh inactive, NCF1 inh inactive and RBBP9 inh inactive.
Screening CC1=Nc2ccccc2/C1=C/c1sc(=O)n(CC(=O)N2CCCC2)c1O returned EBV gp42 block inactive, WT yeast gro inh inactive, 14-3-3 Bad inh inactive, eIF4E-4G inh inactive, NCF1 inh inactive and RBBP9 inh inactive.
Screening CCCCc1ccc(NC(=S)N2CCCC(C)C2)cc1 (stereo not drawn) returned EBV gp42 block inactive, WT yeast gro inh 75, 14-3-3 Bad inh inactive, eIF4E-4G inh inactive, NCF1 inh inactive and RBBP9 inh inactive.
Cc1ccc(CNc2oc(-c3ccco3)nc2S(=O)(=O)c2ccccc2)cc1 was read as EBV gp42 block inactive, WT yeast gro inh 63, 14-3-3 Bad inh inactive, eIF4E-4G inh inactive, NCF1 inh inactive and RBBP9 inh inactive.
Screening Oc1ccc(-c2nc3ccccc3s2)c(O)c1 returned EBV gp42 block inactive, 14-3-3 Bad inh inactive, eIF4E-4G inh inactive, NCF1 inh inactive and RBBP9 inh inactive.
COc1ccc(Cn2c(=O)c3[nH]cnc3n(-c3ccc(C)cc3)c2=O)cc1 was read as EBV gp42 block inactive, 14-3-3 Bad inh inactive, eIF4E-4G inh inactive, NCF1 inh inactive and RBBP9 inh inactive.
CCN(CC)CCCNC(=O)CC1Sc2ccccc2NC1=O (stereo not drawn) was read as EBV gp42 block inactive, WT yeast gro inh inactive, 14-3-3 Bad inh inactive, eIF4E-4G inh 32.0, NCF1 inh inactive and RBBP9 inh inactive.
`COc1ccc(NC(=S)NCCSc2ccc(Cl)cc2)c(OC)c1` gave EBV gp42 block inactive, WT yeast gro inh 73, 14-3-3 Bad inh inactive, eIF4E-4G inh inactive, NCF1 inh inactive and RBBP9 inh inactive.
Screening Cc1ccc(CCN2CC(C(=O)NCCCN3CCCCCC3)CC2=O)cc1 (stereo not drawn) returned EBV gp42 block inactive, WT yeast gro inh inactive, 14-3-3 Bad inh inactive, eIF4E-4G inh inactive, NCF1 inh 38 and RBBP9 inh inactive.
